Drawing on ChEMBL document CHEMBL1124709, “Synthesis and antiviral activity of 3'-heterocyclic substituted 3'-deoxythymidines” (1990), this text covers EC50, CC50 and MCC for twelve compounds.

Bounds are passed on as bounds.

What all share (format): functional
In experiment [1] the test system is MT4. The experiment can be described thus: Effective dose of compound required to achieve 50% protection of MT-4 cells against the cytopathic effect of HIV. As to conditions: Homo sapiens, read-out: ED50 (the source's name). Summed up:
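HIV-1 strain HTLV-III_B in human MT-4 cells; the read-out is inhibition of virus-induced cytopathic effect. ED50 is the dose giving 50% protection of the cells.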
On the technique in general: Cytopathic effects are the visible damage that an infection or toxin causes in cultured cells.

Experiment [2] concerns MT4. Put plainly: Cytotoxic dose required to reduce the viability of normal uninfected MT-4 cells by 50%. As to conditions: Homo sapiens, read-out: CD50 (the source's name).
Experiment [3] deals with C3H/3T3. The experiment can be described thus: Inhibitory effect on MSV-induced transformation of C3H/3T3 cells. Particulars: Mus musculus, read-out: ED50 (the source's name). Put shortly:
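Murine embryo fibroblast C3H/3T3 cells infected with Moloney murine sarcoma virus; the read-out is inhibition of virus-induced cell transformation.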

The subject of experiment [4] is C3H/3T3. The experiment can be described thus: Minimum cytotoxic concentration required to inhibit MSV-induced transformation of C3H/3T3 cells. As to conditions: Mus musculus. Summed up: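 Murine embryo fibroblast C3H/3T3 cells examined under the microscope. The value is the minimum concentration at which an alteration of normal cell morphology was seen.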

`Cc1cn([C@@H]2O[C@H](CO)[C@H](n3cncn3)C2O)c(=O)[nH]c1=O` (stereo partly drawn): the values for the EC50 in experiment [1] and in experiment [3] were more than 500 µM and more than 100 µM, respectively. Further, in experiment [2], the CC50 was more than 500 µM. The compound also registered an MCC in experiment [4] of more than 100 µM.
`Cc1cn([C@@H]2O[C@H](CO)[C@H](n3cccn3)C2O)c(=O)[nH]c1=O` (stereo partly drawn): the EC50 in experiment [1] and in experiment [3] was more than 100 µM each time. The CC50 in experiment [2] was more than 100 µM. In experiment [4], this compound showed an MCC of more than 100 µM.
On to `Cc1cn([C@H]2C[C@@H](NC=O)[C@@H](CO)O2)c(=O)[nH]c1=O`, for which the EC50 in experiment [1] and in experiment [3] was more than 100 µM in each case. Further, the CC50 in experiment [2] was 66 µM. The MCC in experiment [4] was more than 100 µM.
In the case of `Cc1cn([C@@H]2O[C@H](CO)[C@H](n3ccnc3)C2O)c(=O)[nH]c1=O` (stereo partly drawn), the EC50 in experiment [1] is more than 500 µM; in experiment [3] it was more than 100 µM. The CC50 in experiment [2] is more than 500 µM. The MCC in experiment [4] is more than 100 µM.
As to `Cc1cn([C@H]2C[C@@H](n3cncn3)[C@@H](CO)O2)c(=O)[nH]c1=O`, the values for the EC50 in experiment [1] and in experiment [3] were more than 500 µM and more than 100 µM, respectively. The CC50 in experiment [2] was more than 500 µM. In experiment [4], this compound had an MCC of more than 100 µM.
Take `Cc1cn([C@H]2C[C@@H](n3cccc3)[C@@H](CO)O2)c(=O)[nH]c1=O`: the EC50 worked out at 201 µM in experiment [1] and 91 µM in experiment [3]. For the same compound, in experiment [2], the CC50 is more than 500 µM. In addition, the MCC in experiment [4] was more than 100 µM.
For the compound `Cc1cn([C@H]2C[C@@H](n3ccnn3)[C@@H](CO)O2)c(=O)[nH]c1=O`, the EC50 in experiment [1] is more than 500 µM; in experiment [3], more than 100 µM. The CC50 in experiment [2] was more than 500 µM. The MCC in experiment [4] is more than 100 µM.
In the case of `Cc1cn([C@@H]2O[C@H](CO)C[C@H]2n2cncn2)c(=O)[nH]c1=O`, the EC50 in experiment [1] is more than 500 µM; in experiment [3], more than 100 µM. In experiment [2], the CC50 is more than 500 µM. The compound further gave an MCC in experiment [4] of more than 100 µM.
Turning to `Cc1cn([C@H]2C[C@@H](n3cnnc3)[C@@H](CO)O2)c(=O)[nH]c1=O`, the EC50 was more than 5 µM in experiment [1] and more than 100 µM in experiment [3]. Moreover, the CC50 in experiment [2] came out at 4.8 µM. The same compound gave an MCC in experiment [4] of more than 100 µM.
`Cc1cn([C@H]2C[C@@H](n3ccnc3)[C@@H](CO)O2)c(=O)[nH]c1=O`: the values for the EC50 in experiment [1] and in experiment [3] were more than 500 µM and more than 100 µM, respectively. For the same compound, the CC50 in experiment [2] is more than 500 µM. The same compound displayed an MCC in experiment [4] of more than 100 µM.
For the compound `Cc1cn([C@H]2C[C@@H](n3cccn3)[C@@H](CO)O2)c(=O)[nH]c1=O`, the values for the EC50 in experiment [1] and in experiment [3] were more than 500 µM and more than 100 µM, respectively. Also, the CC50 in experiment [2] is more than 500 µM. Besides, the MCC in experiment [4] was more than 100 µM.
In the case of `Cc1cn([C@@H]2O[C@H](CO)[C@@H](O)C2n2cncn2)c(=O)[nH]c1=O` (stereo partly drawn), the EC50 in experiment [1] was more than 500 µM; in experiment [3], more than 100 µM. Also, the CC50 in experiment [2] is more than 500 µM. In experiment [4], this compound had an MCC of more than 100 µM.
